TRPC4 agonist: activators of mouse TRPC4 channel, primary screen, Fluo4 calcium, HEK293 TRPC4beta/mu-opioid cells; B-score at 10 µM; AID 2237, 2010; hit rate 0.49% among 310,000; Fluo4 calcium fluorescence; active compounds read high; Short transient receptor potential channel 4 (Mus musculus), Q9QUQ5;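 active means B-score above 5 SD of library B-scores, and initial fluorescence ratio not above library mean plus 5 SD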;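 further: positive B-score marks a calcium rise read as TRPC4 activation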
Target sequence (Q9QUQ5 whole entry, looked up): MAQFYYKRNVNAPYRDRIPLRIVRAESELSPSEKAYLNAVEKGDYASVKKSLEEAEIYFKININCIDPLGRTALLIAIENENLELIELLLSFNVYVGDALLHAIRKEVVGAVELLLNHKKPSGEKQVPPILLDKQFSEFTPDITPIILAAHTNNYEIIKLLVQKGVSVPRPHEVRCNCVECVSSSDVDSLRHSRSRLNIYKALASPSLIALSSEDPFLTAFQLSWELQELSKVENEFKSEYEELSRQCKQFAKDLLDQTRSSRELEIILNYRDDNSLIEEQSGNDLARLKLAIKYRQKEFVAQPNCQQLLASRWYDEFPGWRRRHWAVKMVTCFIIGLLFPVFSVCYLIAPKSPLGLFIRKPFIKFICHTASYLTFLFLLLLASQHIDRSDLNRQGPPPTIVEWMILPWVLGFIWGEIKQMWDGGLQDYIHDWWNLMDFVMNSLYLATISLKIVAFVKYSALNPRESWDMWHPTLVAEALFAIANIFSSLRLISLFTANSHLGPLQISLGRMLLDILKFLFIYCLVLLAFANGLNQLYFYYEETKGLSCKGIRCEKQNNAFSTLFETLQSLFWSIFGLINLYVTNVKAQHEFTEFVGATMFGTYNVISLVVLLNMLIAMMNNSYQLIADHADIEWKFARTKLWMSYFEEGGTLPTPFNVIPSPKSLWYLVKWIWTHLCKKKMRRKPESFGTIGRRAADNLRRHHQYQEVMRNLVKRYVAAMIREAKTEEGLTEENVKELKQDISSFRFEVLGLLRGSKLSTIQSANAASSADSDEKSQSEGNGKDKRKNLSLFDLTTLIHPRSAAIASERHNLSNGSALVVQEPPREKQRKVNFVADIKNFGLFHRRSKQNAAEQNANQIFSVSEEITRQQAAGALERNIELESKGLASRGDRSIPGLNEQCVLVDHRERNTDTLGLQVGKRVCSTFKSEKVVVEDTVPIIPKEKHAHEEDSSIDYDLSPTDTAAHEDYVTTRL
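Incubation: 45 min room-temperature Fluo4 loading, 110 s read / System: HEK293 cells stably co-expressing mouse TRPC4beta and mu-opioid receptor / Signal: Fluo4 fluorescence, kinetic / Control set: buffer (low) and maximal DAMGO (high) / Measure: integrated baseline-normalised fluorescence ratio, converted to per-well B score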
TRPC6 inh: mouse TRPC6 channel inhibitors, primary screen, cell-based, HEK293, membrane potential dye; ACh-evoked depolarization; active compounds read low; Short transient receptor potential channel 6 (Mus musculus), Q61143; hit rate 1.1% among 310,000; B-score at 10 µM; AID 2553, 2010;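 active means B-score under library mean minus 3 SD, initial fluorescence not abnormally high, positive integrated signal ratio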;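 further: B-score derived from integrated fluorescence ratio over the kinetic read; more negative B-score means stronger inhibition of depolarization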
TRPC6 activator: mouse TRPC6 channel activators, primary screen, cell-based, HEK293, membrane potential dye; B-score at 10 µM; hit rate 0.13% among 310,000; Short transient receptor potential channel 6 (Mus musculus), Q61143; HEK293-TRPC6 membrane potential dye fluorescence; active compounds read high;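 active means B-score of the integrated fluorescence ratio above library mean plus 3 SD, and starting fluorescence ratio within library mean plus 5 SD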;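 further: higher score means more depolarization so channel activation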
TRPC4 block: inhibitors of mouse TRPC4 channel, primary screen, Fluo4 calcium, HEK293 TRPC4beta/mu-opioid cells. DAMGO-evoked Fluo4 calcium flux; active compounds read low. AID 2247, 2010. B-score at 10 µM. Short transient receptor potential channel 4 (Mus musculus), Q9QUQ5. hit rate 0.39% among 300,000;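 active means B-score over 3 SD under the library average, no early fluorescence shift, positive overall ratio signal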
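Material: HEK293 cells with stable TRPC4beta plus mu-opioid receptor expression; probe or stimulus: DAMGO in two steps, submaximal then maximal; technique: Fluo4 calcium fluorescence by kinetic imaging, 5 s 1 Hz baseline; measure: integrated fluorescence ratio relative to baseline, converted to per-well B score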
TRPC4 PAM: positive allosteric modulators of TRPC4, primary screen, cell-based, mouse TRPC4beta, HEK293 mu-opioid, Fluo-4 calcium. Short transient receptor potential channel 4 (Mus musculus), Q9QUQ5. hit rate 0.42% among 310,000. DAMGO EC20, Fluo-4 Ca2+ flux; active compounds read high. B-score at 10 µM;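 active means B-score of calcium response area above 5 SD of library B-scores, with initial fluorescence ratio within 5 SD of library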;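 further: B-score of integrated fluorescence ratio over time as area under calcium response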
TRPC4 sel inh 2: second selectivity test of TRPC6 inhibitors: effect on mouse TRPC4; AID 2776; HEK293 TRPC4/MOR, membrane potential dye fluorescence; channel activated by saturating DAMGO dose; hit rate 42% among 920; inhibition, % at 10 µM; shares compounds with TRPC6 inh;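 active means compounds whose fluorescence signal differed from control wells by over 3 SD, either direction, in both duplicate plates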
TRPC4 spec: mouse TRPC4 modulation by TRPC6 hits, confirmation, selectivity assay for TRPC6 inhibitor project, cell-based, HEK293 TRPC4/mu-opioid, membrane potential dye; shares compounds with TRPC6 inh; membrane potential fluorescence; activity change, negative = inhibition, % at 10 µM; hit rate 61% among 920; AID 2777, 2010;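 active means rise or fall in signal beyond 3 SD of buffer-only wells in both replicate plates, either sign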;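 further: integrated kinetic ratio of fluorescence range over baseline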
HEK293 MPD ctr 2-1: nonspecific membrane potential effects, parental HEK293, confirmation, counter-screen for TRPC6 inhibitor project, cell-based, second counter screen; shares compounds with TRPC6 inh; parental HEK293 membrane potential dye fluorescence; maximal acetylcholine challenge after compound addition; hit rate 31% among 920; AID 2779, 2010; signal change vs control, % at 10 µM;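 active means membrane potential signal moving either way by over 3 SD of the maximum-effect control, in both duplicate plates, meaning non-specific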
HEK293 MPD ctr-1: membrane potential modulation in parental HEK293, confirmation, counter-screen for TRPC6 inhibitor project, cell-based; AID 2780, 2010; membrane potential signal change, % at 10 µM; hit rate 60% among 920; shares compounds with TRPC6 inh; parental HEK293 membrane potential dye fluorescence;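 active means membrane potential signal shifting up or down by more than 3 SD of buffer-only wells, on both duplicate plates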
HEK293 MPD ctr-2: parental HEK293 membrane potential modulation, confirmation, counter-screen for TRPC6 modulator project, cell-based; shares compounds with TRPC6 inh; membrane potential dye fluorescence; membrane potential signal change, % at 10 µM; hit rate 51% among 2,400;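 active means membrane potential signal moves up or down beyond 5 SD from buffer-only wells, on both duplicate plates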
HEK293 MPD ctr 2-2: parental HEK293 nonspecific activity of TRPC6 modulators, second screen. membrane potential dye fluorescence; after compound, maximal acetylcholine stimulation. AID 488926. shares compounds with TRPC6 inh. inhibition, % at 10 µM. hit rate 14% among 2,400;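 active means membrane potential signal drops by more than 5 SD from the mean control signal, in both duplicate plates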;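 further: plate controls were acetylcholine ECmax control wells for no effect and buffer only wells for full effect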
TRPC4/MOR mod: TRPC4 modulation by TRPC6 hit compounds, confirmation, selectivity assay for TRPC6 modulator project, cell-based, HEK293 TRPC4/mu-opioid, membrane potential dye, mouse; AID 488927, 2010; membrane potential fluorescence; percent change from control (negative = decrease, positive = increase), % at 10 µM; shares compounds with TRPC6 inh; hit rate 69% among 2,400;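 active means membrane potential signal moved up or down beyond 5 SD of buffer control wells, in both duplicate plates, actives on both sides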;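 further: plate controls were assay buffer wells for no effect and DAMGO maximal-effect wells for full effect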
TRPC4 ctr inh 2: mouse TRPC4 off-target activity of TRPC6 modulators, second screen; inhibition, % at 10 µM; hit rate 55% among 2,400; AID 488928; HEK293 TRPC4/mu-opioid, membrane potential dye fluorescence; stimulated with maximal-effect DAMGO; shares compounds with TRPC6 inh;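 active means drop in membrane potential signal beyond 5 SD of the control wells in both duplicate plates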;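 further: TRPC4 counter screen for TRPC6 hits run under conditions tuned for TRPC6 not TRPC4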
TRPC6 inh conf: mouse TRPC6 channel inhibitors, confirmation, HEK293 cells, membrane potential dye, duplicate; shares compounds with TRPC6 inh; ACh-evoked depolarization; inhibition, % at 10 µM; hit rate 43% among 3,300; AID 488960, 2010;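 active means fluorescence ratio falls more than 5 SD below the full-stimulation control mean, in both duplicate runs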;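 further: integrated fluorescence ratio of peak minus minimum over baseline after agonist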
TRPC6 act confirm: mouse TRPC6 channel activators, confirmation, HEK293 cells, membrane potential dye, duplicate; AID 488961, 2010; shares compounds with TRPC6 inh; hit rate 11% among 2,800; HEK293-TRPC6 membrane potential dye fluorescence, FDSS; activation, % at 10 µM;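 active means ratio signal rise beyond 5 SD above unstimulated control wells' mean, seen in both duplicate runs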;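 further: plate controls were buffer EC0 wells for no effect and acetylcholine ECmax response for full effect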
The depositor's hits bear a star; i = inactive; x = no result shown. Compounds with a hit are over-represented: about 2.3% of the library has one in this group of screens.

SMILES	TRPC4 agonist	TRPC6 inh	TRPC6 activator	TRPC4 block	TRPC4 PAM	HEK293 MPD ctr-2	HEK293 MPD ctr 2-2	TRPC4/MOR mod	TRPC4 ctr inh 2	TRPC6 inh conf	TRPC6 act confirm	others
Cc1cccc2sc(N3CCN(C(=O)c4cccs4)CC3)nc12	i	-5.4*	i	i	i	i	i	14%*	32%*	47%*	x
Cc1cc(C)c2nc(N(CCCN(C)C)C(=O)c3ccc4c(c3)OCCO4)sc2c1	i	-8.2*	i	i	i	x	x	x	x	i	i	TRPC4 sel inh 2=i;TRPC4 spec=i;HEK293 MPD ctr 2-1=i;HEK293 MPD ctr-1=0.4%*
C=CC[N+]1(CC#CCOC(c2ccccc2)c2ccccc2)CCOCC1	i	-5.5*	i	i	i	i	i	-16%*	i	37%*	i
COC(=O)[C@@]1(Cc2ccc(F)cc2)[C@H]2c3cc(C(=O)N(C)C)n(CCc4ccc(OC)c(Br)c4)c3C[C@H]2CN1C(=O)c1ccccc1	i	i	i	i	i	x	x	x	x	x	x
CS(=O)(=O)N(CC(=O)Nc1ccc2c(c1)OCO2)Cc1ccccc1	i	i	i	i	i	x	x	x	x	x	x
C=CCc1cc(Cl)ccc1OCCN(C)C	i	-5*	i	x	i	i	i	8.0%*	i	i	i
O=C(O)/C=C/c1cn(-c2ccccc2)nc1-c1ccc2c(c1)OCCO2	i	i	i	i	i	x	x	x	x	x	x
COc1ccc2c(c1)c(C(O)CN1CCN(Cc3ccc4c(c3)OCO4)CC1)c(C)n2C (configuration not stated)	i	-6.3*	i	i	i	i	i	-9.5%*	68%*	52%*	i
Cc1ccccc1C(=O)Nc1ccc(C(=O)N/N=C/c2ccc(O)cc2)cc1	i	i	i	i	i	x	x	x	x	x	x
Cc1ccc(CNC(=O)c2ccc(Cn3cc(-c4ccc(C)cc4)nc3-c3ccncc3)cc2)cc1	i	i	i	i	i	x	x	x	x	x	x
Cc1nc2ccccc2c2oc(C(=O)N3CC(C)CC(C)C3)cc12 (configuration not stated)	i	i	i	i	i	x	x	x	x	x	x
Cc1ccc(S(=O)(=O)c2cc3c(=O)n4ccccc4nc3n(CCCN3CCOCC3)c2=N)cc1C	i	-6.2*	i	i	i	-250%*	66%*	-52%*	80%*	66%*	i
Cc1ccc(-n2cccn2)c(CN2CCCC(CNC(=O)c3ccc(F)cc3)C2)c1 (configuration not stated)	i	i	i	i	i	x	x	x	x	x	x
Cc1ccc(S(=O)(=O)Nc2ccccc2C(=O)Nc2nc(-c3ccc(F)cc3)cs2)cc1	i	i	i	i	i	x	x	x	x	x	x
O=S(=O)(NCCN1CCOCC1)c1cc(Cl)c(Cl)cc1Cl	i	i	i	i	i	x	x	x	x	x	x
O=C(N/C(=C/c1ccccc1F)C(=O)N1CCCCC1)c1ccccc1	i	i	i	i	i	x	x	x	x	x	x
Cc1nc2ccc(Br)cc2c2c1CC(CO)O2 (configuration not stated)	i	i	i	i	i	x	x	x	x	x	x
CCNc1ccc2noc3c2c1C(=O)c1ccccc1-3	i	-5.8*	i	i	i	231%*	108%*	-282%*	144%*	70%*	i
CCOc1cc(/C=C2\N=C(SC)SC2=O)cc([N+](=O)[O-])c1OC(C)=O	i	-5.1*	i	i	i	i	i	i	39%*	i	i
O=C(CCCSc1nnc(-c2cccs2)n1CC1CCCO1)c1ccccc1 (configuration not stated)	i	-5.2*	i	i	i	186%*	i	34%*	i	i	x
Cc1cc(OCCOCCNCc2ccccc2)ccc1C(C)C	i	i	i	i	i	x	x	x	x	x	x
COC(=O)c1ccc(CN2CCC(Oc3ccc(C(=O)N4CCCCC4)cc3)CC2)cc1	i	-5.7*	i	i	i	140%*	i	15%*	i	46%*	x
O=C(CCN1CCOCC1)N1c2ccccc2Sc2ccc(Cl)cc21	i	-5.2*	i	i	i	i	75%*	14%*	i	50%*	x

Compound activity as filed in PubChem BioAssay.
